# CHRM1 agonist: human M1 muscarinic receptor agonism. P11229. activation, % at 3 µM. CHO-K1 hM1, Fluo-8 calcium fluorescence, agonist mode; 0% DMSO, 100% acetylcholine EC100. actives 0.33% (n = 360,000). AID 588814;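 active = activation above the run's mean compound activation plus 3 SD, cut at about 16% in these data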;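 note: peak over basal fluorescence ratio within a 140 s kinetic read after compound addition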
# HTR2A ag: agonists of mouse serotonin 5-HT2A receptor (HTR2A); P35363; CHO-K1 mHTR2A beta-arrestin complementation, luminescence; percent of 30 µM serotonin response; activation, % at 7.6 µM; actives 0.66% (n = 360,000); AID 624169;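 active = activation above a run cutoff, the mean activation of all tested compounds plus 3 SD, cut at about 14% in these data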;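 note: 0% = plate median of compound wells and 100% = 30 µM serotonin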
# CHRM1 antagonist: blocks human M1 muscarinic receptor; CHO-K1 hM1, Fluo-8 calcium fluorescence, ACh EC80 antagonist; AID 588852; actives 1.3% (n = 360,000); inhibition, % at 3 µM;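 active = percent inhibition above its own plate's cutoff, namely the mean of that plate's compound wells plus 3 SD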;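 note: peak over basal fluorescence ratio during 140 s after agonist addition; 0% = ACh EC80 plus DMSO and 100% = DMSO alone without agonist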
# TAAR1 antagonist: antagonists of human TAAR1; Q96RJ0; CHO RD-HGA16 TAAR1, Fluo-8 calcium fluorescence, antagonist; actives 1.5% (n = 360,000); inhibition, % at 3 µM;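 active = inhibition above a per-plate cutoff, the mean inhibition of test compounds on that plate plus 3 SD, cut at about 49% in these data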;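 note: 0% = DMSO plus EC80 beta-PEA response and 100% = DMSO alone without agonist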
# Target sequence (Q96RJ0 whole entry, looked up): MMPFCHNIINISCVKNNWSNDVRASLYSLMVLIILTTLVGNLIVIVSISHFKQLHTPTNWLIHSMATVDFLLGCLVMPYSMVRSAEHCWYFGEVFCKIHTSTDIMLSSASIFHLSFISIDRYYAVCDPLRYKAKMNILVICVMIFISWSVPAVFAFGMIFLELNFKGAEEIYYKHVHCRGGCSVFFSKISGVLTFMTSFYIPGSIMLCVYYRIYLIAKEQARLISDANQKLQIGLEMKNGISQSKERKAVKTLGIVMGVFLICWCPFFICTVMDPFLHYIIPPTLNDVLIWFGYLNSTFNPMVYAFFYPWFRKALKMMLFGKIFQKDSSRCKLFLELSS
#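 System: RD-HGA16 CHO cells with stable hTAAR1 and Gα16 | Probe or stimulus: EC80 β-phenethylamine stimulus | Dosing: 3 µM, single point | Times: Dye loading 75 min at 37 °C, then 30 min room temperature | Measured by: Fluo-8 calcium-sensitive fluorescence | Read-out basis: % inhibition of agonist calcium response | Replicates: n of 1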
# CHRM1 PAM: human CHRM1 positive allosteric modulation; P11229; CHO-K1 hM1, Fluo-8 calcium fluorescence, ACh EC20; 0% = ACh EC20, 100% = maximal ACh; activation, % at 3 µM; actives 0.088% (n = 360,000); AID 588819; in the data active = activation above about 19%, passing the limit was not always enough
# TAAR1 agonist: agonists of human TAAR1 | Q96RJ0 | CHO RD-HGA16 TAAR1, Fluo-8 calcium fluorescence; vehicle wells 0%, saturating PEA agonist 100% | activation, % at 3 µM | actives 0.99% (n = 360,000) | AID 624467;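 active = activation above the mean activation of all test compounds in the run plus 3 SD, cut at about 38% in these data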
#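 Benchmarks: low control DMSO, high control PEA (EC100); System: CHO RD-HGA16 cells carrying human TAAR1 plus Gα16; Detection: Fluo-8 fluorescence, 5 s baseline then 140 s kinetic read; Schedule: 17-24 h plating, Fluo-8 75 min 37 °C, 30 min RT; Read-out basis: % activation from peak over basal fluorescence ratio, DMSO-to-PEA scaled.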
# TAAR1 nonsel count: nonselective antagonism, TAAR1 counter-screen | shares compounds with TAAR1 antagonist | counterscreen cell line, calcium fluorescence, antagonist mode | inhibition, % at 3 µM | actives 77% (n = 2,400) | AID 651780; in the data active = inhibition above about 22%;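 note: CHO-Ga16 host cells stimulated with ATP at an EC80 level; 0% = agonist EC80 plus vehicle and 100% = vehicle without agonist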
# TAAR1 ant conf: confirmation of human TAAR1 antagonists | shares compounds with TAAR1 antagonist | TAAR1-expressing cells, fluorescence antagonist read-out | inhibition, % at 3 µM | actives 40% (n = 2,400); in the data active = inhibition above about 49%;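 note: CHO-Ga16 host cells challenged with agonist PEA near its EC80; 0% = agonist at EC80 plus vehicle and 100% = vehicle with no agonist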
# Ga16 nonsel ag: nonselective Ga16 agonist in TAAR1 antagonist counter-screen | actives 18% (n = 2,400) | Ga16-expressing cells, calcium fluorescence, agonist counterscreen | activation, % at 3 µM | shares compounds with TAAR1 antagonist | AID 651953; in the data active = activation above about 12%;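 note: 0% = vehicle wells and 100% = saturating stimulus response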
# TAAR1 ag count: TAAR1 agonism, antagonist counter-screen; shares compounds with TAAR1 antagonist; AID 651955; actives 2% (n = 2,400); activation, % at 3 µM; hTAAR1 cell line, fluorescence activation, agonist mode; in the data active = activation above about 37%;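 note: CHO cells stably expressing TAAR1 with calcium dye readout; 0% = DMSO vehicle and 100% = full agonist response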
# * marks the source's active call; other numbers are inactive results; . = not tested or not shown. Sampled rows, rich in hits. Any-hit rate of the full collection: about 3.9%.
SMILES,CHRM1 agonist,HTR2A ag,CHRM1 antagonist,TAAR1 antagonist,CHRM1 PAM,TAAR1 agonist,TAAR1 nonsel count,TAAR1 ant conf,Ga16 nonsel ag,TAAR1 ag count
COC(=O)C1CCN(C(=O)CN2C(=O)NC(CC(C)C)C2=O)CC1 (configuration not stated),-2,-3,-9,-19,11,-1,.,.,.,.
COc1ccccc1NC(=O)c1oc2ccccc2c1NC(=O)c1ccco1,-5,-2,-11,23,1,6,.,.,.,.
CC1(C)C(=O)Nc2ccccc2N1C(=O)COC(=O)c1ccc(Cl)c(S(=O)(=O)NCc2ccccc2)c1,1,-3,30*,63*,-12,20,35*,60*,7,17
C=CCNC(=O)C1CC(=O)N(c2ccc(OCC(=O)Nc3ccc(Cl)cc3)cc2)C1 (configuration not stated),-4,5,-4,-18,2,0,.,.,.,.
COc1cccc(-c2csc(N3CCN(C(=S)Nc4ccccc4OC)CC3)n2)c1,-3,2,31,16,-18,-1,.,.,.,.
O=C(N=Nc1c(O)n(Cc2ccccc2)c2ccccc12)c1ccc(O)cc1,-4,-1,-1,51*,-1,3,21,32,3,-3
O=C(CCc1ccccc1)N[C@@H]1c2ccccc2CC[C@@H]1OCc1ccccc1,-4,4,-11,53*,4,9,10,16,-1,-2
CC(C)C[C@H](NC(=O)c1ccc(Cl)cc1Cl)C(=O)N1CCC[C@H]1C(=O)NCc1ccccc1,.,.,.,-19,.,-2,.,.,.,.
Cc1ccccc1NC(=O)CCN1CCc2ccccc2C1,-3,5,-8,104*,8,3,-6,0,5,9
CN(CC(=O)Nc1ccccc1Br)C(=O)CNC(=O)Cc1cccc2ccccc12,-5,7,-6,-6,9,-1,.,.,.,.
CC(C)CC(N)c1csc(NC(=O)Nc2ccccc2Cc2ccccc2)n1 (configuration not stated),-2,-1,-1,20,5,26,.,.,.,.
COc1ccc(N(C)S(=O)(=O)c2cccc(C(=O)OCC(=O)Nc3cc(C)ccc3OC)c2)cc1,1,10,36*,84*,-20,9,34*,51*,12*,8
CCN1C(=O)C(CC(=O)Nc2ccc(OC)cc2)N(CCCN2CCN(c3ccc(F)cc3)CC2)C1=S (configuration not stated),-5,-10,-19,66*,3,27,32*,45,17*,15
CCOC(=O)c1sc(NC(=O)c2cccc(S(=O)(=O)N(CC)CC)c2)cc1C,-6,1,-2,61*,2,11,47*,63*,10,6
O=C(NCc1ccc2c(c1)OCO2)C1CCC(CNS(=O)(=O)c2ccc(Cl)cc2)CC1 (configuration not stated),-2,1,-2,49*,1,9,14,24,4,9
Cc1ccc(Nc2nc(NCc3cccs3)nc3ccsc23)c(C)c1,6,-8,13,76*,-15,28,57*,66*,18*,26
CC1CC(C)CN(CC(=O)N2CCOCC2)C1 (configuration not stated),-2,5,4,-9,-1,2,.,.,.,.
COc1ccc(NC(=O)c2sc3ncnc(N4CCN(c5ccccn5)CC4)c3c2C)cc1Cl,-3,-2,-13,80*,9,12,48*,55*,13*,13
O=C(C(Sc1ccccc1)c1ccccc1)N1CCN(c2ccccc2F)CC1 (configuration not stated),-1,-2,-26,50*,6,6,17,36,7,8
Cc1c(C)c2c(OCC(=O)O)cc3c(c2oc1=O)CCC(C)(C)O3,-1,-3,-8,-5,5,5,.,.,.,.
C=CCN1CCN(C(=O)c2cc3c(s2)CCC(CC)C3)CC1 (configuration not stated),-6,-15,2,-22,1,-1,.,.,.,.
OCC[C@@H]1C[C@@H](O)[C@H](O)[C@@]2(Cc3ccccc3CO2)O1,2,5,-13,5,5,13,.,.,.,.
NC(=O)c1ccc(NCCc2cccs2)cc1,-1,-3,-5,-21,2,15,.,.,.,.
O=C(C1CCCN(c2ncnc3c2nc2n3CCCCC2)C1)N1CCN(c2ccccc2)CC1 (configuration not stated),0,-3,21,52*,-11,16,23*,36,10,18
COc1ccc(CCC(=O)OCC(=O)Nc2c(C)n(C)n(-c3ccccc3)c2=O)cc1,-3,6,17,3,-7,0,.,.,.,.
SMILES,CHRM1 agonist,HTR2A ag,CHRM1 antagonist,TAAR1 antagonist,CHRM1 PAM,TAAR1 agonist,TAAR1 nonsel count,TAAR1 ant conf,Ga16 nonsel ag,TAAR1 ag count
Cc1nnc(SCC(=O)NC(=O)Nc2ccc3c(c2)OCCO3)n1N,-3,1,-15,-23,10,0,.,.,.,.
C/C(Nc1ccccc1C(F)(F)F)=C1/CCOC1=O,-4,4,-7,-11,5,1,.,.,.,.
COc1ccccc1CN(C)C(=O)c1ccc(S(=O)(=O)Nc2c(C)n(C)n(-c3ccccc3)c2=O)cc1,-2,-1,-5,50*,-10,8,20,36,5,4
COc1cc(/C=N/NC(=O)C(=O)/C=C2\NC(C)(C)Cc3ccccc32)ccc1O,7,4,-4,52*,3,1,23*,33,6,11
Cc1nn(-c2ccccc2)c(C)c1NC(=O)COC(=O)CCCOc1ccccc1,3,0,-9,57*,7,14,19,38,10,9
C[C@@H]1CCCCO[C@@H](CN(C)C(=O)Nc2ccccc2)[C@@H](C)CN([C@H](C)CO)C(=O)c2cc(NC(=O)NC3CCCCC3)ccc2O1,.,.,.,-8,.,3,.,.,.,.
CCOC(=O)c1c(C)[nH]c(C(=O)N2CCCC(C(=O)c3ccccc3OC)C2)c1C (configuration not stated),-5,4,-13,-16,7,-1,.,.,.,.
O=C(NC1CCN(Cc2ccccc2)CC1)C1CCCN(c2nnc(-n3cccc3)s2)C1 (configuration not stated),-12,-4,-4,-28,-8,2,.,.,.,.

# From PubChem BioAssay
